A selection: hits, their analogues and other compounds. The true share with any hit is near 3.9%.
FLuc inhib CS: inhibits firefly luciferase, flagging false hits in luciferase inhibition screens. inhibition, % at 10 µM. AID 1006. 200,000 tested, 1.5% active. ATPLite firefly luciferase biochemical luminescence, 10 min. P08659;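 active = inhibition above about 50% when tested at 10 µM, limit read from the data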
STAT1 activator: increases IFN-gamma driven STAT1 reporter signal; AID 932; NIH 3T3 STAT1-luciferase reporter, luminescence; 100% = IFN-gamma alone, no compound; activation (% of control), % at 5.5 µM; 200,000 tested, 2.6% active;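 active = activation above the screen-wide mean activation plus 3 SD, cut at about 130% in these data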;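 note: raw ratio to IFN-gamma control signal so 100% means no change and 0% no light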
Rad51 HR inh: blocks human Rad51 in homologous recombination; 200,000 tested, 0.085% active; hRad51 DNA strand exchange, fluorescence dequenching; AID 1385; inhibition, % at 10 µM; Q06609;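 active = inhibition above 40% at the single screening dose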;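 note: 0% = DMSO control wells and 100% = blanks with heterologous ssDNA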
Target sequence (Q06609 whole entry, looked up): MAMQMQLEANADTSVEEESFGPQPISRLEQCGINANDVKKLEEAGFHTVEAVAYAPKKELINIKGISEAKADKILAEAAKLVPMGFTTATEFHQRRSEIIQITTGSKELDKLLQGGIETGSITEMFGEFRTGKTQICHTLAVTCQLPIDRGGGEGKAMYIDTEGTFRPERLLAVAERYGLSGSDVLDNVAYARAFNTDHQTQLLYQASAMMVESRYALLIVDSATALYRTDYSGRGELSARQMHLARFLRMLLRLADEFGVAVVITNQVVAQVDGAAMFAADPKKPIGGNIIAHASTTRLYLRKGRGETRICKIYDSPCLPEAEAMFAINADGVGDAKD
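Material: human Rad51–ssDNA filaments; Probe or stimulus: labelled 47-mer dsDNA for strand exchange; Doses: single 10 µM dose; Incubation: 37 °C 15-min filament assembly, 30-min compound preincubation, 15-min exchange; Technique: FRET fluorescence dequenching, excitation 485 nm, emission 520 nm; Measure: Fluorescence-based percent inhibition, control- and blank-normalised; Benchmarks: plate control and blank wells.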
APP 5'UTR act: activates APP 5'UTR luciferase reporter | SH-SY5Y APP 5'UTR luciferase reporter, luminescence; zero percent = DMSO vehicle wells | activation, % at 2 µM | 190,000 tested, 1% active;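 active = activation above a set limit, based on mean plus 3 SD of controls, cut at about 140% in these data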
FLuc act counter: affects firefly luciferase, flagging false hits in luciferase stimulation screens | ATPlite luciferase biochemical, luminescence, 10 min; 0 = ATP-free wells, 1 = DMSO control | activation factor at 10 µM | 200,000 tested, under 10 active;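 active = luciferase activation factor, scaled between plate controls, of at least 2 with compound at 10 µM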
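System: luciferase plus luciferin reagent, cell-free; medium: PBS as buffer for the ATP substrate; dosing: test compounds dosed from 2 mM stocks in 100% DMSO; timing: 10 min post-reagent at room temperature; measured by: luminescence measurement of luciferase light output; evaluation: luciferase activation, seen as luminescence increase over controls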
NF-kB expr up: raises NF-kB expression in human neuronal cells; NF-kB reporter expression; stronger effect = higher value; fold change at 12.5 µM; 190,000 tested, 1.6% active; AID 1239; in the data active = fold change above about 3.3
* = called active by the depositor; x = no result given.

SMILES	FLuc inhib CS	STAT1 activator	Rad51 HR inh	APP 5'UTR act	FLuc act counter	NF-kB expr up
CCC(=O)Nc1cccc(-c2nnc(SCC(=O)c3ccccc3)n2C)c1	27.3	148.5*	0.5	99.5	0.7	2.82
CCN(CCCCCN(C)C)Cc1cc2ccccc2o1	-2.0	99.8	7.5	x	1	1.15
COc1ccc(-c2cc(C(=O)NC3=NCCS3)c3ccccc3n2)cc1OC	19.9	114.4	11.9	-11.4	0.8	0.51
Cc1cc(/C=N\NC(=O)c2cccs2)c(C)n1-c1ccc2ncccc2c1	31.8	130.2*	-1.0	62.8	0.7	1.04
Cc1ccc(/C=C2\OC(=O)c3ccccc32)cc1	38.2	145.5*	-1.0	106.5	0.6	5.71*
Cc1nc2cc(NC(=O)Nc3cccc4ccccc34)ccc2n1C	55.7*	145.0*	-1.6	110.1	0.4	2.28
S=c1[nH]c(-c2ccccc2)cn1/N=C/c1ccccc1Br	0.4	119.8	7.4	20.0	1	0.92
COc1ccc(/C=N/Nc2ccccn2)c(OC)c1OC	21.1	114.9	14.7	35.9	0.8	1.01
Cc1cc(C(=O)Nc2sc3c(c2C#N)CCC3)no1	65.9*	122.2	-1.9	17.5	0.3	2.31
COc1ccccc1OCc1nc2ccccc2[nH]1	16.7	131.7*	-1.5	83.0	0.8	4.01*
Cc1ccc(SCc2cn3ccccc3n2)cc1	x	x	21.3	x	x	x
COC(=O)CSc1nc2cc(OC)ccc2cc1C#N	5.6	141.5*	-17.2	154.9*	0.9	13.8*
O=C(O)c1ccc(N=NNc2cccc([N+](=O)[O-])c2)cc1	-1.2	142.8*	14.7	83.1	1	4.07*
N/C(=N\OC(=O)c1ccc2c(c1)OCO2)c1cccnc1	96.6*	86.9	6.8	118.5	0	3.55*
O=c1c2ccccc2nc2n1CCC2	-11.8	100.6	7.1	-15.9	1.1	1.01
O=C(O/N=C\c1ccc(N2CCOCC2)c([N+](=O)[O-])c1)c1ccccc1Cl	-4.9	102.5	x	7.8	1	0.92
Cn1c(=O)cc(OCC(=O)NCc2cccs2)c2ccccc21	-2.4	122.5	7.7	4.9	1	1.65
C(#Cc1ccccc1)C[N+]1(CC#Cc2ccccc2)CCCC1	-4.1	81.9	1.0	8.3	1	0.75
CCOc1ccc(/C=N/NC(=O)c2[nH]ncc2Br)c(O)c1	91.0*	115.8	10.7	24.0	0.1	4.4*
O=C(Nc1ccccc1)c1ccc(-c2ccccc2)s1	23.5	137.0*	-21.1	59.9	0.8	2.35
O=C(Nc1ccc(N2CCCC2)cc1)C(c1ccccc1)c1ccccc1	-8.4	96.8	-4.5	-0.4	1.1	1.37
Cc1ccc2nc(C)cc(C(=O)Nc3nccs3)c2c1	28.1	96.1	-3.9	-2.1	0.7	1.08
CC(=O)Nc1cccc(NC(=O)c2oc3ccccc3c2C)c1	28.7	141.6*	x	68.2	0.7	2.3
CC(=O)Nc1ccc2c(c1)ncn2-c1ccc(C)cc1	53.0*	145.9*	2.4	224.8*	0.5	5.09*
COc1ccc(-c2cc(=O)c3cc(F)ccc3[nH]2)cc1	9.1	102.3	-4.9	5.2	0.9	1.21
SMILES	FLuc inhib CS	STAT1 activator	Rad51 HR inh	APP 5'UTR act	FLuc act counter	NF-kB expr up
CC1CCN(C(=O)C2CC(c3ccc(F)cc3)=NO2)CC1 (centres undefined)	-1.5	129.3*	-2.1	15.2	1	1.55
CCOC(=O)c1cnn(-c2ccccc2)c1N	5.9	99.0	18.4	12.7	0.9	1.92
O=C(Nc1ccccc1C(=O)N/N=C/c1ccco1)c1ccccc1	75.7*	94.5	-0.4	9.7	0.2	1.03
O=C(NNC(=O)c1ccco1)c1ccccc1	4.1	108.5	11.5	21.1	1	1
O=C(Nc1ccc2nc(-c3cccs3)[nH]c2c1)c1cccs1	61.3*	103.4	6.3	29.9	0.4	0.55
CCSc1nnc(NC(=O)CSc2nncc(=O)n2N)s1	0.6	96.2	11.1	0.8	1	1.28
Cc1cc(C)cc(-n2c(C)cc(/C=N/NC(=O)c3ccncc3)c2C)c1	-7.3	94.8	2.2	14.3	1.1	1.28

Compound activity from PubChem.
